Assay results from ChEMBL document CHEMBL1781959, “Synthesis and in vitro antitumor activity of substituted quinazoline and quinoxaline derivatives: search for anticancer agent” (Eur J Med Chem, 2011).

Key:
Type in all cases: functional
[1] = test system: SR; assay: Anticancer activity against human SR cells assessed as cell growth promotion at 10^-5 M after 48 hrs by SRB assay relative to control
[2] = test system: MCF7; assay: Anticancer activity against human MCF7 cells assessed as cell growth promotion at 10^-5 M after 48 hrs by SRB assay relative to control
[3] = test system: UACC-257; assay: Anticancer activity against human UACC257 cells assessed as cell growth promotion at 10^-5 M after 48 hrs by SRB assay relative to control
[4] = test system: SN12C; assay: Anticancer activity against human SN12C cells assessed as cell growth promotion at 10^-5 M after 48 hrs by SRB assay relative to control
[5] = test system: NCI-H460; assay: Anticancer activity against human NCI-H460 cells assessed as cell growth promotion at 10^-5 M after 48 hrs by SRB assay relative to control
[6] = test system: NCI-H322M; assay: Anticancer activity against human NCI-H322M cells assessed as cell growth promotion at 10^-5 M after 48 hrs by SRB assay relative to control
[7] = test system: IGROV-1; assay: Anticancer activity against human IGROV1 cells assessed as cell growth promotion at 10^-5 M after 48 hrs by SRB assay relative to control
[8] = test system: OVCAR-5; assay: Anticancer activity against human OVCAR5 cells assessed as cell growth promotion at 10^-5 M after 48 hrs by SRB assay relative to control
[9] = test system: SK-MEL-28; assay: Anticancer activity against human SK-MEL-28 cells assessed as cell growth promotion at 10^-5 M after 48 hrs by SRB assay relative to control
[10] = test system: A549; assay: Anticancer activity against human A549 cells assessed as cell growth promotion at 10^-5 M after 48 hrs by SRB assay relative to control
[11] = test system: SF-295; assay: Anticancer activity against human SF295 cells assessed as cell growth promotion at 10^-5 M after 48 hrs by SRB assay relative to control
[12] = test system: SW-620; assay: Anticancer activity against human SW620 cells assessed as cell growth promotion at 10^-5 M after 48 hrs by SRB assay relative to control
[13] = test system: MDA-MB-468; assay: Anticancer activity against human MDA-MB-468 cells assessed as cell growth promotion at 10^-5 M after 48 hrs by SRB assay relative to control
[14] = test system: NCI-H23; assay: Anticancer activity against human NCI-H23 cells assessed as cell growth promotion at 10^-5 M after 48 hrs by SRB assay relative to control
[15] = test system: CCRF-CEM; assay: Anticancer activity against human CCRF-CEM cells assessed as cell growth promotion at 10^-5 M after 48 hrs by SRB assay relative to control
[16] = test system: LOX IMVI; assay: Anticancer activity against human LOXIMVI cells assessed as cell growth promotion at 10^-5 M after 48 hrs by SRB assay relative to control
[17] = Anticancer activity against human Hs 578T cells assessed as cell growth promotion at 10^-5 M after 48 hrs by SRB assay relative to control
[18] = test system: OVCAR-3; assay: Anticancer activity against human OVCAR3 cells assessed as cell growth promotion at 10^-5 M after 48 hrs by SRB assay relative to control
[19] = test system: HCT-15; assay: Anticancer activity against human HCT15 cells assessed as cell growth promotion at 10^-5 M after 48 hrs by SRB assay relative to control
[20] = test system: HOP-62; assay: Anticancer activity against human HOP62 cells assessed as cell growth promotion at 10^-5 M after 48 hrs by SRB assay relative to control
[21] = test system: 786-0; assay: Anticancer activity against human 786-0 cells assessed as cell growth promotion at 10^-5 M after 48 hrs by SRB assay relative to control
[22] = test system: K562; assay: Anticancer activity against human K562 cells assessed as cell growth promotion at 10^-5 M after 48 hrs by SRB assay relative to control
[23] = test system: COLO 205; assay: Anticancer activity against human COLO205 cells assessed as cell growth promotion at 10^-5 M after 48 hrs by SRB assay relative to control
[24] = test system: U-251; assay: Anticancer activity against human U251 cells assessed as cell growth promotion at 10^-5 M after 48 hrs by SRB assay relative to control
[25] = test system: SF-268; assay: Anticancer activity against human SF268 cells assessed as cell growth promotion at 10^-5 M after 48 hrs by SRB assay relative to control
[26] = Anticancer activity against human […] cells assessed as cell growth promotion at 10^-5 M after 48 hrs by SRB assay relative to control
[27] = test system: PC-3; assay: Anticancer activity against human PC3 cells assessed as cell growth promotion at 10^-5 M after 48 hrs by SRB assay relative to control
[28] = test system: MDA-MB-231; assay: Anticancer activity against human MDA-MB-231 cells assessed as cell growth promotion at 10^-5 M after 48 hrs by SRB assay relative to control
[29] = test system: HL-60(TB); assay: Anticancer activity against human HL-60(TB) cells assessed as cell growth promotion at 10^-5 M after 48 hrs by SRB assay relative to control
Method in brief: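 NCI-60 single-dose screen: compound at 10^-5 M, 48 h at 37 °C, 5% CO2; cells grown in RPMI 1640 with 5% FBS and 2 mM L-glutamine, pre-incubated 24 h before dosing. Adherent cells fixed with cold TCA; endpoint is sulforhodamine B protein staining. Percent growth of treated cells is reported relative to untreated control.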

[30] = test system: Malme-3M; assay: Anticancer activity against human MALME-3M cells assessed as cell growth promotion at 10^-5 M after 48 hrs by SRB assay relative to control
[31] = test system: SF-539; assay: Anticancer activity against human SF539 cells assessed as cell growth promotion at 10^-5 M after 48 hrs by SRB assay relative to control
[32] = test system: HCT-116; assay: Anticancer activity against human HCT116 cells assessed as cell growth promotion at 10^-5 M after 48 hrs by SRB assay relative to control
[33] = test system: NCI/ADR-RES; assay: Anticancer activity against human NCI/ADR-RES cells assessed as cell growth promotion at 10^-5 M after 48 hrs by SRB assay relative to control
[34] = test system: UACC-62; assay: Anticancer activity against human UACC62 cells assessed as cell growth promotion at 10^-5 M after 48 hrs by SRB assay relative to control
[35] = test system: HT-29; assay: Anticancer activity against human HT-29 cells assessed as cell growth promotion at 10^-5 M after 48 hrs by SRB assay relative to control
[36] = test system: NCI-H226; assay: Anticancer activity against human NCI-H226 cells assessed as cell growth promotion at 10^-5 M after 48 hrs by SRB assay relative to control
[37] = test system: CAKI-1; assay: Anticancer activity against human Caki1 cells assessed as cell growth promotion at 10^-5 M after 48 hrs by SRB assay relative to control
[38] = test system: HCC 2998; assay: Anticancer activity against human HCC2998 cells assessed as cell growth promotion at 10^-5 M after 48 hrs by SRB assay relative to control

Compound	Activity [1]	Activity [2]	Activity [3]	Activity [4]	Activity [5]	Activity [6]	Activity [7]	Activity [8]	Activity [9]	Activity [10]	Activity [11]	Activity [12]	Activity [13]	Activity [14]	Activity [15]	Activity [16]	Activity [17]	Activity [18]	Activity [19]	Activity [20]	other results
COc1ccc(OC)c(/C=C/c2nc3ccccc3nc2SCc2nc3ccccc3[nH]2)c1	81.4%	82.73%	111%	88.34%	94.48%	94.87%	79.39%	101%	118%	90.64%	110%	96.03%	98.24%	92.16%	81.59%	93.9%	87.08%	107%	103%	87.33%	Activity [21]: 90.52%; Activity [22]: 90.78%; Activity [23]: 104%; Activity [24]: 104%; Activity [25]: 99.47%; Activity [26]: 77.53%; Activity [27]: 113%; Activity [28]: 96.56%; Activity [29]: 91.21%; Activity [30]: 108%; Activity [31]: 94.92%; Activity [32]: 73.92%; Activity [33]: 95.82%; Activity [34]: 80.62%; Activity [35]: 80.4%; Activity [36]: 87.18%; Activity [37]: 83.86%
N#Cc1ccc(/C=C/c2nc3ccccc3nc2SCc2nc3ccccc3[nH]2)cc1	97.73%	101%	113%	94.09%	104%	120%	103%	104%	88.08%	93.12%	127%	98.13%	104%	105%	93.78%	100%	107%	110%	114%	99.49%	Activity [21]: 90.69%; Activity [22]: 99.2%; Activity [23]: 105%; Activity [24]: 107%; Activity [25]: 109%; Activity [26]: 102%; Activity [27]: 103%; Activity [28]: 97.02%; Activity [29]: 94.7%; Activity [30]: 90.35%; Activity [31]: 125%; Activity [32]: 88.47%; Activity [33]: 103%; Activity [34]: 100%; Activity [35]: 89.43%; Activity [36]: 95.59%; Activity [37]: 111%
N#Cc1ccc(/C=C/c2ccc(NC(=O)c3ccccc3NC(=O)c3ccco3)cc2)cc1	109%	98.4%	103%	104%	116%	102%	110%	105%	113%	101%	114%	106%	108%	94.62%	96.43%	109%	100%	107%	104%	111%	Activity [21]: 115%; Activity [22]: 94.72%; Activity [23]: 124%; Activity [24]: 100%; Activity [25]: 104%; Activity [26]: 108%; Activity [27]: 109%; Activity [28]: 94.46%; Activity [29]: 84.98%; Activity [30]: 108%; Activity [31]: 102%; Activity [32]: 103%; Activity [33]: 109%; Activity [34]: 99%; Activity [38]: 105%; Activity [36]: 107%; Activity [37]: 83.31%
